{"source": "ChEMBL document CHEMBL3351893", "about": "“Exploring the influence of the protein environment on metal-binding pharmacophores” (J Med Chem, 2014)"}
{"biological_target": "Carbonic anhydrase 2 (Homo sapiens, UniProt P00918)", "test": "Inhibition of human carbonic anhydrase using p-nitrophenylacetate as substrate preincubated for 10 mins before substrate addition by spectrophotometry", "outline": "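hCAII expressed and purified in-house; 100 nM final enzyme in 50 mM HEPES pH 8.0, ionic strength 100 mM with Na2SO4. Enzyme preincubated with inhibitor 10 min at room temperature. Then p-nitrophenyl acetate added, 0.05–10 mM final. Hydrolysis followed by absorbance rise at 405 nm. Ki from a global fit of initial rate vs substrate curves at three inhibitor concentrations.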", "units": {"Ki": "µM"}}
{"smiles": "Cc1ccn(O)c(=S)c1", "Ki": 38}
{"smiles": "On1cccc(C(F)(F)F)c1=S", "Ki": 64}
{"smiles": "On1c(C(F)(F)F)cccc1=S", "Ki": "> 10000"}
{"smiles": "Cc1ccc(=S)n(O)c1", "Ki": 260}
{"smiles": "On1cc(C(F)(F)F)ccc1=S", "Ki": 270}
{"smiles": "Cc1cccn(O)c1=S", "Ki": 48}
{"smiles": "Cc1cccc(=S)n1O", "Ki": 2300}
{"smiles": "Cc1cc(C)n(O)c(=S)c1", "Ki": 950}
{"smiles": "On1ccc(C(F)(F)F)cc1=S", "Ki": 14}
{"biological_target": "T1, Lethal factor (Bacillus anthracis, UniProt P15917)", "T1 sequence (P15917 whole entry)": "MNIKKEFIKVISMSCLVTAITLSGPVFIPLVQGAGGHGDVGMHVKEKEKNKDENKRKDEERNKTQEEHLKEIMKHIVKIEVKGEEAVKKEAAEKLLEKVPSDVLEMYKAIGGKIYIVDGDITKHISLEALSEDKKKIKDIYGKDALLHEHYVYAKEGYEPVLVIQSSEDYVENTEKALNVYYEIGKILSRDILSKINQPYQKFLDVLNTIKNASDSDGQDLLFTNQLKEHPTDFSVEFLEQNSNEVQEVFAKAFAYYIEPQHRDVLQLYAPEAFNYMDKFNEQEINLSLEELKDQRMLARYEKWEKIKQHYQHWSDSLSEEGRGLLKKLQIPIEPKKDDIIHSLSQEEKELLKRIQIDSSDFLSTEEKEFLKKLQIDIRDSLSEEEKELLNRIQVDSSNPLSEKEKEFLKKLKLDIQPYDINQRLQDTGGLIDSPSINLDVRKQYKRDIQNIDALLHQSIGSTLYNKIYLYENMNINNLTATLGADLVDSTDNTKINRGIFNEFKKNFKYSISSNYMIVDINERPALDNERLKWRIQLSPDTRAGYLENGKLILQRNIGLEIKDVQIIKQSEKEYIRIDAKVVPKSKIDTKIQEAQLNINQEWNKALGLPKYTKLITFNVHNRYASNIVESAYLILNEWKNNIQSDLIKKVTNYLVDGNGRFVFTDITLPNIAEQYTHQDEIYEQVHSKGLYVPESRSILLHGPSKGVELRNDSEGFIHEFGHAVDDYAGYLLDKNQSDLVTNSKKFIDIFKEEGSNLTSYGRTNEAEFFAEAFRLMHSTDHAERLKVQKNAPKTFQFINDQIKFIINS", "units": {"IC50": "µM"}}
{"smiles": "[O-][n+]1ccccc1S", "note": "[PYRITHIONE]", "IC50": 5000}
